This data set can be described thus: Toxicity liver stage against HepG2, at 10uM. The arrangement: test concentration 10 uM, cell line HepG2-A16-CD81EGFP. The note with it: human, HepG2-A16-CD81EGFP cells; read-out: INHIBITION
The class given is cell-based. In outline:
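Uninfected HepG2-A16-CD81EGFP cells, 3 × 10^3 per well, 1536-well, plated on prespotted compound at 10 μM final, parasite-free screening media added to match infected plates; puromycin 10 μM positive, DMSO 0.5% negative; run in parallel with 48 h PbLuc assay at 37 °C, 5% CO2; viability by CellTiter-Glo luminescence, normalized to controls.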
Turning to `CCC(=O)N1CCCc2c(cnn2C)C1`, the cytotoxicity at 10 µM stood at 3.12%.
In the case of `c1cc(-c2nnc([C@H]3CCN(C4CCCCC4)C3)o2)ccn1` it was -102%.
As to `O[C@H]1CC[C@@H](Cc2cc(-c3ccccn3)on2)O[C@@H]1CNCC1CC1`, the cytotoxicity at 10 µM is -4.05%.
In the case of `O=S1(=O)c2ccccc2C(O)CN1CCO` (stereo not drawn) it was 2.37%; in that of `Cc1nnc(C2CCN(C(=O)c3ccc4[nH]ccc4c3)CC2)s1`, 15%; in that of `O=S(=O)(NCCC(O)c1ccoc1)c1ccc(Cl)s1` (stereo not drawn), -0.847%.
As for `Fc1ccc2c(c1)C1(CCNCC1)CC2OCC1CC1` (stereo not drawn), the cytotoxicity at 10 µM is 4.92%.
For the compound `CCS(=O)(=O)N1CCc2cc(C(=O)N(C)C)c(NCC3CC3)nc2CC1`, the cytotoxicity at 10 µM was 0.0623%.
`Cc1ccc(C(=O)N2CCc3ncnc(-c4cnn(C)c4)c3CC2)o1`: the cytotoxicity at 10 µM came to 2.11%.
Turning to `N#Cc1ccc(C(=O)N2C[C@H](OCc3cccnc3)[C@H]3COC[C@H]32)cc1`, the cytotoxicity at 10 µM turned out to be 5.38%.
As for `COCC(=O)N1CCN(C)c2ncccc2C1`, the cytotoxicity at 10 µM is -3.1%.
For the compound `Cc1ncoc1C(=O)N1C[C@@H]2COC[C@]2(c2nnc(C3CC3)o2)C1`, the cytotoxicity at 10 µM was -2.08%.
With `Cc1cccn2c(=O)cc(OC(=O)c3ccc(OC(C)C)cc3)nc12` the figure was 10%; with `Cc1nc(-c2ccccc2F)sc1C(=O)N1CCC(=O)CC1`, -7.42%; with `COc1ccc(S(=O)(=O)N2CCCC3(CCCN3S(C)(=O)=O)C2)cc1` (stereo not drawn), -0.908%.
`CCc1ncnc2c1CCN(C(=O)Cc1ccccn1)CC2`: the cytotoxicity at 10 µM is -8.75%.
For `Cc1ncc(C(=O)N2CCOC(C(=O)N3CCCCC3)C2)c(C)n1` (stereo not drawn), the cytotoxicity at 10 µM was 1.14%.
In the case of `COc1ccc(OCCc2cc(C3CNCCO3)nn2C)cc1` (stereo not drawn) it was 7.13%; in that of `Cc1cc(NCCNS(=O)(=O)c2cn(C)nc2C)c2ccccc2n1`, 1.78%.
With `CN1CCCC1c1ccnc(-c2ccccn2)n1` (stereo not drawn) the figure was -5.26%; with `CC(C)(C)OC(=O)N1CCN(c2ccc(F)cc2)CC1C(=O)O` (stereo not drawn), -1.73%; with `CN(C)C(=O)C1(C)CN(Cc2cn(C)c3ccc(F)cc23)CCO1` (stereo not drawn), 4.57%.
`CNC(=O)CN1CCOC(c2cccc(N)n2)C1` (stereo not drawn): the cytotoxicity at 10 µM was -5.22%.
For `Cc1noc(C)c1-c1ccc(C2CCCN2C(=O)c2cccnc2)nc1` (stereo not drawn), the cytotoxicity at 10 µM came out at 4.7%.
Consider `CNC(=O)c1ccc(C2CN(C(=O)c3scnc3C)CCO2)nc1` (stereo not drawn), for which the cytotoxicity at 10 µM turned out to be 19.7%.
Take `Cc1ccc2cc(CNCCCN3CCOCC3)c(=O)[nH]c2c1C`: the cytotoxicity at 10 µM is -10.1%.
Take `CC(C)c1ncc(CN2CCCC(CO)C2)cn1` (stereo not drawn): the cytotoxicity at 10 µM is -1.49%.
In the case of `OCc1cn(Cc2cccc(C(F)(F)F)c2)nn1` it was 8.02%; in that of `Cc1cc(C)c2ncc(C#N)c(NC3CCN(CC(N)=O)CC3)c2c1`, -4.38%; in that of `CC(NC(=O)N1CCS(=O)(=O)CC1)c1c(F)cccc1Cl` (stereo not drawn), 3.54%.
On to `COC(=O)c1ncccc1N1CCC(C(O)c2ccccc2)CC1` (stereo not drawn), for which the cytotoxicity at 10 µM was -4.11%.
Consider `O=C(c1cnc(-c2ccccc2)s1)N1CCC2(CC1)OCCO2`, for which the cytotoxicity at 10 µM was determined as 2.42%.
With `CCC(=O)NC(CC(C)C)c1cccs1` (stereo not drawn) the figure was 6.18%.
In the case of `O=C(CN1CCCS1(=O)=O)Nc1ccc(OC2CCCC2)cc1`, the cytotoxicity at 10 µM was -7.31%.
`CC(C)c1ocnc1C(=O)N1CCC2(CC1)OCCO2`: the cytotoxicity at 10 µM is 0.0416%.
Consider `CNC(=O)NC(=O)CN(C)C(c1cccnc1)c1ccc(F)cc1F` (stereo not drawn), for which the cytotoxicity at 10 µM came out at 5.3%.
With `CCOc1ccc2cc(C(=O)NCCC(=O)N(C)C)[nH]c2c1` the figure was -6.16%; with `Cc1ccccc1C1(CNCc2cnc(N3CCOCC3)nc2)CC1`, -8.23%.
In the case of `Cc1csc(C2CCCN(C(=O)c3cnn4ccc(C)nc34)C2)n1` (stereo not drawn) it was 2.56%; in that of `CCOC(=O)c1ccc(CNC(=O)c2ccc(C)nc2)o1`, 10.6%; in that of `Cn1c(C2CC2)nc2cc(NC(=O)C3CCOC3)ccc21` (stereo not drawn), 3.09%.
In the case of `CCCn1cc(NC(=O)c2ccc(S(C)(=O)=O)cc2)ccc1=O`, the cytotoxicity at 10 µM is -13.1%.
Turning to `Cc1ccc(C(N)=O)cc1NCCOc1cccc(C#N)c1`, the cytotoxicity at 10 µM stood at 2.87%.
For `O=C1CC2(CCCC2)C(=O)N1CC(O)COCc1ccccc1F` (stereo not drawn), the cytotoxicity at 10 µM was found to be 0.927%.
Regarding `CC(C)(CC(=O)Nc1cccc(Oc2ccccn2)c1)C(=O)O`, the cytotoxicity at 10 µM was -17.6%.
For the compound `O=C(CS(=O)(=O)Cc1ccc(F)cc1)NCc1ccccc1F`, the cytotoxicity at 10 µM turned out to be 5.96%.
For the compound `Cc1ccc(OCC(=O)NCc2sccc2C)nc1`, the cytotoxicity at 10 µM is -0.509%.
For the compound `CC(C)C1CN(S(=O)(=O)c2ccc(C#N)cc2)CCS1` (stereo not drawn), the cytotoxicity at 10 µM is 6.88%.
In the case of `CCOCc1nnc(NCc2ccsc2)o1` it was -0.432%; in that of `CN1C(=O)CCc2cc(NC(=O)C3CC(=O)N(CC4CC4)C3)ccc21` (stereo not drawn), -12.2%; in that of `Cc1noc(-c2ccnc(N3CCCN(C4CCOCC4)CC3)c2)n1`, -2.85%.
Take `COCCN(Cc1cccs1)C(=O)C1CCCN(C(N)=O)C1` (stereo not drawn): the cytotoxicity at 10 µM was determined as 6.4%.
For the compound `O=C(c1cccnc1)N(CCO)Cc1cc(Br)ccc1F`, the cytotoxicity at 10 µM stood at 12.7%.
Regarding `Cc1ncsc1CNC(=O)CCN1CCN(c2ccccn2)CC1`, the cytotoxicity at 10 µM amounted to 2.31%.
For `COC(=O)c1cccc(S(=O)(=O)NC(=O)CC2CCCC2)c1`, the cytotoxicity at 10 µM is -9.68%.
`O=C(CCc1nc(C2CC2)no1)c1ccc2c(c1)OCCO2`: the cytotoxicity at 10 µM is -7.04%.
As for `O=C(COc1ccccc1NCc1ccc(F)cc1)N1CCOCC1`, the cytotoxicity at 10 µM was -2.82%.
Regarding `CC1CN(C)CCN1Cc1cccc(C(=O)NCc2ccco2)c1` (stereo not drawn), the cytotoxicity at 10 µM amounted to 3.33%.
As to `CN(CC(N)=O)C(=O)c1csc(Br)c1`, the cytotoxicity at 10 µM was determined as 3%.
Take `NC(=O)C1CCN(CCCNC(=O)Nc2nncs2)CC1`: the cytotoxicity at 10 µM was -0.165%.
Regarding `c1cncc(-c2nc3c(c(NCC4(c5ccncc5)CC4)n2)CCC3)c1`, the cytotoxicity at 10 µM was 7.77%.
Turning to `COCC(NC(=O)NCc1cccc(C#N)c1)c1ccco1` (stereo not drawn), the cytotoxicity at 10 µM was found to be 2.7%.
Take `Cn1cccc(NC(=O)N2CCC(CSc3ccccc3)C2)c1=O` (stereo not drawn): the cytotoxicity at 10 µM was determined as 40.2%.
With `COc1ccccc1OCCN1CCCC(c2noc(C3CC3)n2)C1` (stereo not drawn), the cytotoxicity at 10 µM is 1.26%.
For `COCC(NC(=O)c1cnn(C)c1)c1cccc(C(F)(F)F)c1` (stereo not drawn), the cytotoxicity at 10 µM came out at 1.73%.
With `CS(=O)(=O)N1CCCC12CCN(Cc1ccoc1)CC2` the figure was -3.98%.
Take `CCn1nc(CC(C)C)cc1C(=O)NCCCN1CCOCC1`: the cytotoxicity at 10 µM is 1.6%.
With `CC(C)c1nccn1CC(=O)Nc1ccnn1C(C)C(C)C` (stereo not drawn), the cytotoxicity at 10 µM is 1.11%.
`CCCc1cc(C(=O)N2CCC3(CC2)CN(CCN(C)C)C(=O)O3)no1`: the cytotoxicity at 10 µM stood at 14.1%.
Consider `O=C(O)[C@@H]1CN(CC(=O)N2CCCCCC2)C[C@H]1c1ccc(F)cc1`, for which the cytotoxicity at 10 µM is -3.24%.
Regarding `Cc1ncsc1CCN(C)C(=O)CN1CC2(CCNCC2)OC1=O`, the cytotoxicity at 10 µM was -7.33%.
With `CC(C)c1cc(C(=O)N2CCCN(CCCc3ccccc3)CC2)[nH]n1`, the cytotoxicity at 10 µM is 0.271%.
For the compound `CN(C)C(=O)c1nc(CN2CC(c3ccccc3)CC2=O)no1` (stereo not drawn), the cytotoxicity at 10 µM amounted to 0.624%.
With `CCN(Cc1cnn(C)c1)C[C@H]1CC[C@@H](Cc2ccc(CO)cc2)O1` the figure was 5.95%; with `CC(C)n1cnnc1CN(C)C(=O)c1ccc[nH]1`, -0.371%.
Consider `CN(C)c1ccc(C(=O)N2Cc3cnc(C(C)(C)C)nc3C2)cc1`, for which the cytotoxicity at 10 µM is -5.51%.
Consider `CC(C)[C@@H]1CN(Cc2c[nH]nc2-c2ccc(F)cc2)C[C@H]1NS(C)(=O)=O`, for which the cytotoxicity at 10 µM is -0.882%.
For `O=C1OCCN1Cc1ccc(C(F)(F)F)cc1F`, the cytotoxicity at 10 µM is -0.419%.
Consider `c1cc2c(cc1CN1CCC(Cc3noc(C4CC4)n3)CC1)OCCO2`, for which the cytotoxicity at 10 µM amounted to 14.9%.
For `CCc1nc(C)c(C(=O)N[C@@H]2c3ccccc3C[C@@H]2O)o1`, the cytotoxicity at 10 µM was 4.57%.
For the compound `CCn1cnnc1CCNC(=O)C1COc2ccc(OC)cc2C1` (stereo not drawn), the cytotoxicity at 10 µM is -1.31%.
Consider `CC(C)c1nc(CCN(C)C(=O)C2COc3ccccc3C2)no1` (stereo not drawn), for which the cytotoxicity at 10 µM is 4.31%.
In the case of `N[C@@H]1c2ccccc2C2(CCN(C(=O)c3ccccc3O)CC2)[C@H]1O`, the cytotoxicity at 10 µM was 6.38%.
With `COc1ccc(CCN2C(=O)O[C@@H]3CN(C4CCOCC4)C[C@@H]32)cc1` the figure was 6.86%; with `Cc1ncc(S(C)(=O)=O)c(C2CCCNC2)n1` (stereo not drawn), 1.17%; with `CCc1noc(C(C)N2CCN(CCOCC(F)(F)F)CC2)n1` (stereo not drawn), -9.45%.
For the compound `Cn1cc(NC(=O)C2CC(c3ccccc3)C2)ccc1=O` (stereo not drawn), the cytotoxicity at 10 µM was -4.42%.
With `O=C1C(NCc2nnc3n2CCCC3)CCN1c1ccccc1F` (stereo not drawn) the figure was -4.92%; with `Cn1cc(CN2CCCN(C(=O)c3sccc3C#N)CC2)cn1`, -1.37%; with `COc1ccsc1C(=O)N1CCCC(n2nc(C)cc2C)C1` (stereo not drawn), -9.41%.
`Cc1cc(C)n(C2CCCN(C(=O)Cc3cccs3)C2)n1` (stereo not drawn): the cytotoxicity at 10 µM was -20.8%.
Regarding `Cc1cnc(C(=O)N2CCCN(c3nc(C)cs3)CC2)cn1`, the cytotoxicity at 10 µM is -8.81%.
In the case of `O=C(Cc1csc(-c2ccco2)n1)N1CCSCC1` it was -16.2%; in that of `COc1ccccc1-c1noc(CN2CCCC2Cn2cccn2)n1` (stereo not drawn), -8.95%; in that of `COc1ccc(CC(=O)N2CCCC(n3cc(C)cn3)C2)cc1F` (stereo not drawn), 1.88%.
Take `Cc1noc([C@H]2C[C@@H]3CCN(CC4CC4)C[C@H]3O2)n1`: the cytotoxicity at 10 µM was -7.23%.
In the case of `COc1cc(CNCC(O)c2ccc(C)cc2)cc2c1OCO2` (stereo not drawn) it was -0.282%.
Consider `O=C(c1cscn1)N1CCC2(CCN(Cc3cccs3)CC2)C1`, for which the cytotoxicity at 10 µM amounted to 3.91%.

Source of the values: ChEMBL document CHEMBL4513216, “Probing the Open Global Health Chemical Diversity Library for Multistage-Active Starting Points for Next-Generation Antimalarials” (ACS Infect Dis, 2020).
